Blank lines part the entries; values can stand above or below the compound they belong to.
How the values were obtained:
liver and lung fibrosis = details: ref Henderson et al. 2013; cited from earlier work
obese ZSF1 rats [1] = assay: Kidney histology in ZSF1 rats; type: in vivo, rat
Outline: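 At study end, both kidneys were formalin-fixed, paraffin-embedded and stained with H&E, PAS and Masson's trichrome for light microscopy. Tubular, interstitial, vascular and glomerular changes were graded 0–5 (normal to severe). Collagen deposition was graded 0–5 by blue-stained area size and intensity. Group sizes were n = 8 lean and n = 12 per obese group, with 28 weeks of diet dosing.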

obese ZSF1 rats [2] = assay: Renal function in obese ZSF1 rat diabetic nephropathy model; type: in vivo; details: for Urinary protein/creatinine ratio (UPCR): 28 weeks
[3] = Body weight, food and water intake in ZSF1 rats; type: in vivo, rat; details: data not shown
Outline: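 Male obese ZSF1 rats received the test compound in a medicated chow diet from 16 weeks of age for 28 weeks. Before each collection they were acclimated for at least 3 days to single housing in metabolic cages. Body weight and food and water consumption were recorded at every urine and blood collection, at weeks −2, 1, 2, 4, 6, 8, 12, 16, 21, 24 and 28.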

[4] = test system: postmenopausal women with osteoporosis; details: cited from earlier work
platelet aggregation = details: ref Hutchinson et al. 2003; cited from earlier work
αvβx integrins = assay: Thermal shift assay, αvβx integrins; type: binding; details: Fig. S1B
Outline: (§1)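 Differential scanning fluorimetry was run on a real-time PCR instrument. Recombinant integrins (the α1β1–αIIbβ3 panel was recombinant human) were reconstituted in assay buffer with Sypro orange, and test compound was added at 20 µM. ΔTm was calculated against a DMSO control. Runs were in triplicate across three independent experiments.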

human podocytes = assay: Podocyte cell viability; type: cell-based; details: 48 h treatment, unpublished data
[5] = test system: α1β1, α2β1, α3β1, α4β1, α6β1, α9β1, α10β1, α11β1, and αIIbβ3 integrins; assay: Thermal shift assay; type: binding, Human; details: Twenty μM MK‐0429
Outline: as §1

[6] = test system: osteoplastic bone resorption; details: ref Hutchinson et al. 2003; cited from earlier work
αvβ3 = αvβ3 (Homo sapiens, UniProt P05106+P06756); details: ref Hutchinson et al. 2003; cited from earlier work
αvβ3, sequence (P06756 31-992 limits assumed): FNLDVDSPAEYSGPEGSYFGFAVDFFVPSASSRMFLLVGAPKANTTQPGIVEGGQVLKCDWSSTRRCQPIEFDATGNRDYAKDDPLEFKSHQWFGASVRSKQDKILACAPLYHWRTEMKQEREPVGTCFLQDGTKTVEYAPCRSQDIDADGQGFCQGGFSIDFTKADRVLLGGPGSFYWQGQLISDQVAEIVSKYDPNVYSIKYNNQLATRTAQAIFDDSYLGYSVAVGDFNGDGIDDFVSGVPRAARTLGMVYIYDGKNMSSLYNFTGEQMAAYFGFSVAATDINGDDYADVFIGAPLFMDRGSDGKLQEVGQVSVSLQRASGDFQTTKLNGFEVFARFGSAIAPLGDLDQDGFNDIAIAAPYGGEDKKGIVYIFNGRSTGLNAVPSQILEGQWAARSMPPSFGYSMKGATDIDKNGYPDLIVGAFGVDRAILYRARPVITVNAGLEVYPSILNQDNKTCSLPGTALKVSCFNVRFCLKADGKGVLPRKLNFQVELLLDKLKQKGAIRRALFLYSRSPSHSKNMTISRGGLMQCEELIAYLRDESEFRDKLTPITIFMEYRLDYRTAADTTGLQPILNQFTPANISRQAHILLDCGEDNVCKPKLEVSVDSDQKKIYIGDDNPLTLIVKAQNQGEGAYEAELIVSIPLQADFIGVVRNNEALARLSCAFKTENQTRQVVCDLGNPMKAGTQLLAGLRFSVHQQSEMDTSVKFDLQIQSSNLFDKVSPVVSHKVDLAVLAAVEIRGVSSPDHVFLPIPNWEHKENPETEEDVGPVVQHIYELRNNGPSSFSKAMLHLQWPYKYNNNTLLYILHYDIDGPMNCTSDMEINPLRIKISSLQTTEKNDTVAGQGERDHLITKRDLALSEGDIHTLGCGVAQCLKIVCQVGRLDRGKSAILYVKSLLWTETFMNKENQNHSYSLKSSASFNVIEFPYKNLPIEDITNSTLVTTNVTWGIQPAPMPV
αvβ3, sequence (P05106 27-718 limits assumed): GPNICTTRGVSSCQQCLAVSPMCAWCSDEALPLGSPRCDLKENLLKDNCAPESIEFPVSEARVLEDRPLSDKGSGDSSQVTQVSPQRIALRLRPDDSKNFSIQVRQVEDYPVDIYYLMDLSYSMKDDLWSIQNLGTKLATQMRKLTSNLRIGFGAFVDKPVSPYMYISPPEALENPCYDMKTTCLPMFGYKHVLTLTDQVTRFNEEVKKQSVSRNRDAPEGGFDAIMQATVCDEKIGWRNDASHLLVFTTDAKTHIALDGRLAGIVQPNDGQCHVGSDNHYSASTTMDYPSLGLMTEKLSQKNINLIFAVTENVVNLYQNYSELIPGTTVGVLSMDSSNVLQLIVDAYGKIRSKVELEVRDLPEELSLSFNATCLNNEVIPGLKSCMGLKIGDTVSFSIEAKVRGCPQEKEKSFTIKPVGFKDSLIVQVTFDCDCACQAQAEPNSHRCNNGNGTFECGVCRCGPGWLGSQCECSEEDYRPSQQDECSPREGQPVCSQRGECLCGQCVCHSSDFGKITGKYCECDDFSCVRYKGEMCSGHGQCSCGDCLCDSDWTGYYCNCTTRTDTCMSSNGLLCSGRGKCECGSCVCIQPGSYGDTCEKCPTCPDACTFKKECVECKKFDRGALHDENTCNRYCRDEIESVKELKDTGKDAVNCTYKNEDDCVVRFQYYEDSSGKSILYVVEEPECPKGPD

obese ZSF1 rats [7] = assay: Kidney collagen I and III protein by immunohistochemistry in ZSF1 rats; type: in vivo, rat; details: 400 mg/kg/day, versus obese vehicle
Outline: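 Kidneys were taken at study end, formalin-fixed and paraffin-embedded, then deparaffinized and rehydrated. Sections were stained with rabbit polyclonal anti-collagen I (2 ug/mL) or anti-collagen III (3 ug/mL), developed with an HRP-polymer kit and counterstained with hematoxylin. Whole slides were scanned at 20x, and positive stain area was quantified by a colour-deconvolution algorithm. Dosing was in diet for 28 weeks.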

obese ZSF1 rats [8] = assay: Kidney fibrosis marker gene expression by RT-PCR in ZSF1 rats; type: in vivo, rat; details: dose not given
Outline: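 Kidney cortex was snap-frozen, homogenized in TRIzol and column-purified for RNA. A 2 µg RNA sample was reverse-transcribed, and rat TaqMan probes were used for qPCR. Ct values were normalized to the geomean of POLR2A and B2M and quantified by the 2^-ΔΔCT method relative to the obese vehicle group. Treatment was in diet for 28 weeks (n = 12 per obese group).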

[9] = test system: Human primary kidney fibroblasts (HPKF); assay: Kidney fibroblast fibrosis assay; type: cell-based
Outline: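 Primary human kidney fibroblasts were grown on collagen I-coated plates at 37°C in 5% CO2 and serum-starved overnight. They were then given various concentrations of test compound for 24 h. In TGF-β arms, compound was added 1 h before recombinant human TGF-β1 (5 ng/mL final, 24 h). Marker mRNA was measured by RNA extraction, reverse transcription and real-time PCR.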

[10] = test system: men with hormone‐refractory prostate cancer and bone metastases; details: ref Rosenthal et al. 2010; cited from earlier work

Compound: CC(C)(C)c1cc(Br)cc([C@H](CC(=O)O)NC(=O)CNC(=O)c2cc(O)cc(NC3=NCC(O)CN3)c2)c1 (some centres unmarked) [CWHM12]
Liver and lung fibrosis (liver and lung fibrosis): attenuated

Compound: CCOC(=O)[C@H](CCc1ccccc1)N[C@@H](C)C(=O)N1CCC[C@H]1C(=O)O [Enalapril, enalapril]
Kidney fibrosis score (Masson's trichrome) (obese ZSF1 rats [1]; 10 mg/kg/day, 28 weeks, versus obese vehicle): significantly decreased
Urinary protein/creatinine ratio (UPCR) (obese ZSF1 rats [2]; 10 mg/kg/day in diet): significantly decreased
Glomerular filtration rate (GFR) (obese ZSF1 rats [2]; enalapril 10 mg/kg/day in diet): improvement

Binding to other integrins (thermal shift assay) [5]: does not bind and No
Compound: COc1ccc([C@H](CC(=O)O)N2CCN(CCCc3ccc4c(n3)NCCC4)C2=O)cn1 [MK‐0429]
Body weight [3]: no significant effects
Food intake [3]: no significant effects
Water intake [3]: no significant effects
Bone mineral density at spine and hip (multiple endpoints) ([4]; phase II, postmenopausal women with osteoporosis, ref Murphy et al. 2005): improvement
Tolerability in Phase II trials ([4]; ref Hutchinson et al. 2003, Coleman et al. 2004, Murphy et al. 2005, Rosenthal et al. 2010): well tolerated
Glomerular injury score (obese ZSF1 rats [1]; 0–5 scale, data not shown): no significant effect
Tubular injury score (obese ZSF1 rats [1]; 0–5 scale, data not shown): no significant effect
Activity in platelet aggregation assay (platelet aggregation): inactive
Shift of melting temperatures of αvβx integrins (αvβx integrins): dramatic shift
Effect on cell viability (human podocytes): without affecting cell viability
Osteoplastic bone resorption [6]: inhibits
αvβ3 ligand binding (αvβ3): inhibits
Decrease of Type I collagen positive stain (% of area), kidney IHC (obese ZSF1 rats [7]): significantly decreased
Decrease of Type III collagen positive stain (% of area), kidney IHC (obese ZSF1 rats [7]): significantly decreased
αSMA mRNA expression, kidney (obese ZSF1 rats [8]): significantly decreased
Expression of Collagen type I alpha‐1 chain (Col IA1) ([9]; HPKF ± TGF‐β): partially inhibited
Expression of connective tissue growth factor (CTGF) ([9]; HPKF ± TGF‐β): strongly suppressed
Expression of α‐smooth muscle actin (αSMA) ([9]; HPKF ± TGF‐β): partially inhibited
IC50 ([9]; read-out: Inhibition of PAI‐1 gene expression IC50, HPKF, absence of TGF‐β, 24 h): 56.5 nM
Urinary protein/creatinine ratio (UPCR) (obese ZSF1 rats [2]; 400 mg/kg/day in diet): significantly later onset in its effects to reduce
Bone turnover [10]: significantly reduced
